From ChEMBL document CHEMBL1629705, “PSI-7851, a pronucleotide of beta-D-2'-deoxy-2'-fluoro-2'-C-methyluridine monophosphate, is a potent and pan-genotype inhibitor of hepatitis C virus replication” (Antimicrob Agents Chemother, 2010)
Activity calls are given as the source filed them. The rule behind the calls is not given here.

Tests used:
[1] = biological target: T1, DNA-directed RNA polymerase II subunit RPB1 (Homo sapiens, UniProt P24928); assay: Inhibition of human RNA polymerase 2
In short: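 In vitro transcription by HeLa nuclear extract from CMV immediate-early promoter DNA. Mix: 400 μM ATP, CTP and UTP, 16 μM GTP, [α-32P]GTP, 3 mM MgCl2, in 20 mM HEPES pH 7.9 buffer with KCl, EDTA, DTT and glycerol. Inhibitor up to 1 mM. 30°C for 60 min. RNA purified, run on 6% sequencing gel and quantified by phosphorimager.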

[2] = tested on: Hepatitis C virus; assay: Inhibition of Hepatitis C virus Con1 recombinant NS5B polymerase after 30 mins by phosphor imaging; set-up: species or system Hepacivirus hominis; conditions: Con1, 0.5 h
In short: (§1)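 C-terminal Δ21-truncated NS5B: 1b Con1 and 2a JFH-1 expressed in E. coli; 3a and 4a cloned from patient serum. Mix: 1 μM each NTP, [α-32P]UTP, 20 ng/μl genotype 1b(−) IRES RNA template, 40 ng/μl enzyme, 1 mM MgCl2, 0.75 mM MnCl2, 2 mM DTT, 50 mM HEPES pH 7.5. Run at 27°C: 30 min (1b, 2a) or 3 h (3a, 4a). EDTA quench, products on membrane read by phosphorimager. Duplicates; IC50 calculated.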

[3] = Inhibition of Hepatitis C virus genotype 3a recombinant NS5B polymerase after 3 hrs by phosphor imaging; set-up: species or system Hepatitis C virus subtype 3a; in short: as §1
[4] = Inhibition of Hepatitis C virus genotype 4a recombinant NS5B polymerase after 3 hrs by phosphor imaging; set-up: species or system Hepatitis C virus subtype 4a; in short: as §1
[5] = biological target: DNA polymerase beta (Homo sapiens, UniProt P06746); assay: Inhibition of human DNA polymerase beta assessed as incorporation of [alpha-32P]dCTP up to 1mM preincubated for 30 mins by whatman DE81 paper binding assay
In short: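 Human DNA polymerase β at 18 μg/ml final, in 50 mM Tris pH 7.5, 50 mM NaCl, 5 mM MgCl2, activated calf thymus DNA and 20 μM each dNTP with [α-32P]dCTP. Triphosphate up to 1 mM. 37°C, stopped at 30 min with EDTA. Products quantified by DE81 paper binding; IC50 by nonlinear fit.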

[6] = tested on: Hepatitis C virus; assay: Antiviral activity against Hepatitis C virus assessed as clearance of HCV from replicon cells at 2 uM; type: functional, organism-based; conditions: Hepacivirus hominis
In short: (§2)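 ET-lunet replicon cells, 1 × 10^5/well, no G418, with compound at 0.1, 1 or 2 μM (final DMSO 0.5%). Passaged 1:3 or 1:4 every 3–4 days for 3 weeks with fresh compound, then 3 more weeks with 0.25 mg/ml G418 and no inhibitor. HCV RNA by RT-PCR normalized to rRNA (ΔΔCt vs DMSO) at each passage. Crystal violet colony staining at 6 weeks.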

[7] = tested on: Hepatitis C virus; assay: Antiviral activity against Hepatitis C virus isolate Con1 infected in human HuH-7 cells assessed as inhibition of viral RNA replication after 4 days by luciferase reporter gene assay; type: functional, Hepacivirus hominis; conditions: Con1, Huh-7, 96 h
In short: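 Genotype 1b Con1 subgenomic replicon cells (ET-lunet, 3,000 cells/well, firefly luciferase ET replicon; clone A, 1,500 cells/well) incubated 4 days with serially diluted compound. Replication read by luciferase luminescence and/or real-time RT-PCR.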

[8] = Cytotoxicity against human HuH7 cells assessed as effect on cellular GAPDH RNA level after 8 days by quantitative real-time PCR; type: cell-based, Huh-7
[9] = Cytotoxicity against HFF; type: cell-based; conditions: human, HFF cells
[10] = Cytotoxicity against human CEM cells; type: cell-based; conditions: CEM (CCRF-CEM) cells
In short: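 Cells treated 8 days with compound serially diluted from 100 μM in DMSO-containing medium, gemcitabine (1 μM) or DMSO control. Viability by MTS-type tetrazolium assay, absorbance at 490 nm with medium-only blanks. Value derived by comparison with DMSO control wells.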

[11] = tested on: Influenza A virus; assay: Antiviral activity against Influenza A virus (A/Viet Nam/1203/2004(H5N1)) infected in HFF by neutral red assay; type: functional, organism-based
[12] = tested on: Yellow fever virus; assay: Antiviral activity against Yellow fever virus 17D by neutral red assay; type: functional
[13] = tested on: Hepatitis C virus; assay: Antiviral activity against Hepatitis C virus assessed as log reduction in viral RNA at 0.1 uM after 3 weeks; type: functional, Hepacivirus hominis
In short: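 ET-lunet replicon cells seeded at 1 × 10^5/well without G418, treated at 0.1, 1 or 2 μM (final DMSO 0.5%). Passaged 1:3–1:4 every 3–4 days for 3 weeks with fresh compound. Then compound withdrawn and cells grown 3 more weeks in 0.25 mg/ml G418. HCV RNA by RT-PCR (ΔΔCt vs rRNA and DMSO controls, log change). Colonies fixed in formaldehyde and stained with crystal violet at 6 weeks.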

[14] = biological target: T1, DNA-directed RNA polymerase II subunit RPB1; assay: Inhibition of human RNA polymerase at 2 uM
[15] = tested on: Hepatitis C virus; assay: Antiviral activity against Hepatitis C virus harboring NS5B polymerase S96T mutant gene infected in human lunet cells by luciferase-based replicon assay; type: functional, Hepacivirus hominis
In short: (§3)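 ET-lunet cells with the ET genotype 1b replicon, wild-type or S96T/N142T (ET replicon with these mutations electroporated into Lunet cells, selected in 0.2 mg/ml G418). 3,000 cells/well, 4 days with serially diluted compound. Firefly luciferase luminescence read-out; EC90 from dose–response.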

[16] = tested on: Influenza A virus; assay: Antiviral activity against Influenza A virus (A/Brisbane/59/2007 (H1N1)) infected in HFF by neutral red assay; type: functional, organism-based
[17] = tested on: Hepatitis C virus; assay: Antiviral activity against Hepatitis C virus harboring wild-type NS5B infected in human HuH7 cells by luciferase-based replicon assay; type: functional, Hepacivirus hominis; conditions: Huh-7
[18] = Cytotoxicity against human HeLaP4 cells; type: cell-based
[19] = tested on: Influenza A virus; assay: Antiviral activity against Influenza A virus (A/Brisbane/10/2007(H3N2)) infected in HFF by neutral red assay; type: functional, organism-based
[20] = Cytotoxicity against human HepAD38 cells; type: cell-based
[21] = tested on: Hepatitis C virus; assay: Antiviral activity against Hepatitis C virus harboring NS5B polymerase S282T mutant gene infected in human HuH7 cells by luciferase-based replicon assay; type: functional, Hepacivirus hominis; conditions: Huh-7
[22] = tested on: West Nile virus; assay: Antiviral activity against West Nile virus New York by neutral red assay; type: functional, organism-based
[23] = tested on: Hepatitis C virus; assay: Antiviral activity against Hepatitis C virus assessed as inhibition of viral rebound at 1 uM after 3 weeks in presence of G418; type: functional, organism-based; conditions: Hepacivirus hominis; in short: as §2
[24] = tested on: Hepatitis C virus; assay: Antiviral activity against Hepatitis C virus harboring NS5B polymerase S96T/N142T mutant gene infected in human lunet cells by luciferase-based replicon assay; type: functional, Hepacivirus hominis; in short: as §3

Question: Which IC50 [1] does the source give for `C[C@@]1(F)[C@H](O)[C@@H](COP(=O)(O)OP(=O)(O)OP(=O)(O)O)O[C@H]1n1ccc(=O)[nH]c1=O` [GS-461203] here?
Answer: > 500 µM

Question: And the IC50 [2]?
Answer: 1600 nM

Question: What about the IC50 [3] of the same compound?
Answer: 700 nM

Question: And the IC50 [4]?
Answer: 2600 nM

Question: What about the IC50 [5] of the same compound?
Answer: > 1 mM

Question: What does the source list for `CC(C)OC(=O)[C@H](C)NP(=O)(OC[C@H]1O[C@@H](n2ccc(=O)[nH]c2=O)[C@](C)(F)[C@@H]1O)Oc1ccccc1` (some centres undefined)?
Answer: Activity [6]: Active; EC90 [7]: 4.32 µM; CC50 at 192 h [8]: > 100 µM; CC50 [9]: > 100 µM; CC90 [10]: 28.5 µM; EC50 [11]: > 100 µM; EC50 [12]: > 100 µM; FC [13]: 0.58; fold change (FC) [14]: 5; EC90 [15]: 390 nM; EC50 [16]: > 100 µM; EC90 [17]: 450 nM; CC50 [18]: > 100 µM; EC50 [19]: > 100 µM; CC50 [20]: > 100 µM; EC90 [21]: 7.4 µM; EC50 [22]: > 100 µM; inhibition [23]: Active; EC90 [24]: 390 nM
